The nature of experiment [1]: Inhibition of Aspergillus nidulans FcyB expressed in germinating conidiospores of UapA, UapC, AzgA, FurD, FurA, FcyB, CntA transporter deficient Aspergillus nidulans assessed as suppression of [2,8 3H]-adenine uptake after 1 min by scintillation counting method. In a few lines:
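In germinating conidiospores of a Δ7 strain expressing only FcyB (uapA promoter), 0.5 μM ³H-adenine uptake was measured over 1 min against varying analogue concentrations. Ki was derived from IC50 by Cheng–Prusoff, Ki = IC50/(1+[S]/Km), with [S] as the fixed radiolabelled substrate concentration. Values are averages of at least three independent experiments with three replicates per concentration point.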

The test system of experiment [2] is Aspergillus nidulans. Nature of the experiment: Inhibition of Aspergillus nidulans FcyB expressed in germinating conidiospores of UapA, UapC, AzgA, FurD, FurA, FcyB, CntA transporter deficient Aspergillus nidulans assessed as [2,8 3H]-adenine uptake at 0.5 mM after 1 min by scintillation counting method relative to control. Details: scale not given: the % may be the effect or the level left. The procedure, abridged: (§1)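 Competition uptake in germinating conidiospores of a Δ7 strain carrying single-copy fcyB driven by the uapA promoter, selected by pabA1 complementation. 0.5 μM ³H-substrate (adenine for line 1, hypoxanthine for line 3) was added together with a 1000-fold excess (500 μM) of analogue. Uptake was stopped after 1 min by freezing, immediate centrifugation and washing. Three experiments, each in triplicate.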

Experiment [3] concerns Aspergillus nidulans. Nature of the experiment: Inhibition of Aspergillus nidulans FcyB expressed in germinating conidiospores of UapA, UapC, AzgA, FurD, FurA, FcyB, CntA transporter deficient Aspergillus nidulans assessed as suppression of [2,8 3H]-hypoxanthine uptake at 0.5 mM after 1 min by scintillation counting method. In a few lines: as §1

Each structure is given as a SMILES string. Active and inactive are the calls of the source. The calls are words filed in the database; no cut-off is given here.

As to `CC(C)n1cnc2c(NCCN(C)C)nccc21`, the inhibition constant (Ki) (in general, a measure of affinity in units of concentration, obtained from inhibition or displacement) in experiment [1] stood at 72 µM. In the experiment with Aspergillus nidulans [2], the Activity is < 10%. For the same compound, the inhibition result with Aspergillus nidulans [3] was “Active”.

Take `CC(C)n1cnc2c(NCc3ccccc3)nccc21`: in experiment [1], the Ki came to 5 µM. Moreover, in the experiment on Aspergillus nidulans [2], the Activity was < 10%. Also, the inhibition result in the experiment with Aspergillus nidulans [3] is “Active”.

Regarding `CN1CCN(c2nccc3c2ncn3C2CCCC2)CC1`, the Ki in experiment [1] turned out to be 38 µM. Besides, in the experiment on Aspergillus nidulans [2], the Activity is < 10%. Besides, in the experiment on Aspergillus nidulans [3], the inhibition entry was “Active”.

Consider `CN(C)CCNc1nccc2c1ncn2C1CCCC1`, for which, in experiment [1], the Ki worked out at 95 µM. Further, the Activity in the experiment on Aspergillus nidulans [2] was < 10%. In the experiment with Aspergillus nidulans [3], the inhibition entry is “Active”.

Consider `Nc1nccc2c1ncn2C1CCCC1`, for which the Ki in experiment [1] was determined as 18 µM. For the same compound, in the experiment on Aspergillus nidulans [2], the Activity was < 10%. Also, the inhibition entry in the experiment on Aspergillus nidulans [3] was “Active”.

`c1ccc(CNc2nccc3c2ncn3C2CCCC2)cc1`: the Ki in experiment [1] is 21 µM. Further, the Activity in the experiment on Aspergillus nidulans [2] is < 10%. In the experiment with Aspergillus nidulans [3], the inhibition result is “Active”.

Source of the values: ChEMBL document CHEMBL3856282, “Design and synthesis of purine analogues as highly specific ligands for FcyB, a ubiquitous fungal nucleobase transporter” (Bioorg Med Chem, 2016).
